Tested on: MS2 coat protein
Experiment: apparent Kd, MS2 coat protein; higher = weaker binding; RNA-MaP array; FMN 200 µM where present
Summary of the method: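 The apparent Kd is reported as the median of filtered per-cluster binding-curve fits. To get these curves, designs transcribed by stalled E. coli RNA polymerase on Illumina sequencing-chip clusters were titrated with SNAP-549-labelled MS2 coat protein from 0.7 or 1.5 nM, doubling to 3 µM. Titrations were run without and then with constant ligand in 100 mM Tris-HCl pH 7.5, 80 mM KCl, 4 mM MgCl2, BSA, DTT, yeast tRNA and Tween-20, and green signal was normalised to red-channel RNA signal and control-cluster median Fmax.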

[1] = designed as: ON switch for flavin mononucleotide, no ligand
[2] = ligand present: flavin mononucleotide, designed as: ON switch for flavin mononucleotide
[3] = designed as: OFF switch for flavin mononucleotide, no ligand
[4] = ligand present: flavin mononucleotide, designed as: OFF switch for flavin mononucleotide

Sequence | apparent Kd [1] | apparent Kd [2] | apparent Kd [3] | apparent Kd [4]
AAAAAAAAAAGACAGGAUAUCCAAAAAAAAACAUGAGGAUCACCCAUGUAAAAAAAAAAAAAGUGGGAGAAGGGUCAAAAAAAAAA | 57.7 nM | 23.2 nM | – | –
AAAAAACAAGGAUAUACGAAGGAUGGUUAUCUUAAUUUUUGACAUGAGGAUCACCCAUGUAGAAGGUGUUAAAA | – | – | 37.9 nM | 76.2 nM
AAAAAACAUGAGGAUCACCCAUGUAAUAAAACGUCAGGAUAUUGAUUUUAUUAUUUAUUACAAGAAGGGACAAAAA | 133 nM | 57.6 nM | – | –
AAAAAACAUGAGGAUCACCCAUGUCAGGAUAUACGAUAAAAAAAAAAAAAAAAAAAAUGUAGAAGGGACAAAAA | – | – | 78.3 nM | 73.9 nM
AAAAAACAUGAGGAUCACCCAUGUCGAAAGACGUGAGGAUAUGUACAGACUUCGGUCUGUACAGAAGGCAUGUCAA | 94 nM | 20.2 nM | – | –
AAAAAACAUGAGGAUCACCCAUGUCUUUUGACAUGAGGAUAUGUACAGACUUCGGUCUGUACAGAAGGCAUGUAAA | 511 nM | 34.7 nM | – | –
AAAAAACAUGAGGAUCACCCAUGUGAGGAUAUCGAAAAGUCAAAGAAAAAGACGAAAACGAGAAGGCGCAAAAA | – | – | 49.6 nM | 45.5 nM
AAAAAACAUGAGGAUCACCCAUGUGAGGAUAUCGAGAAGAAGAAGAAGAAGAAGAGAACGAGAAGGCACAAAAA | – | – | 47.4 nM | 51.5 nM
AAAAAACAUGAGGAUCACCCAUGUUAGGAUAUGCUAUGGAAAAUAAAAAAUAAACAUAGCAGAAGGAACAAAAA | – | – | 43.4 nM | 48.9 nM
AAAAAGACAGGAUAUACAUGAAAAAAAAAAAAAAAAAAAAAACAUGAGGAUCACCCAUGUAGAAGGGUCAAAAA | – | – | 111 nM | 106 nM
AAAAAGGCAGGAUAUACAUGAGGAUCACCCAUGUUUUAAAAAAAAAAAAAAAAAAAAAGUAGAAGGGCCAAAAA | – | – | 55.4 nM | 45.1 nM
AAAAAGUCAGGAUAUGGCAAAGGUCACGAAAGUGACAAAGGCUAGAAGGGACAUGAGGAUCACCCAUGUAAAAA | – | – | 29 nM | 32.4 nM
AAAAAGUCAGGAUAUGUAGCAAAAGGUGAUCAAAAAAAGCUACAGAAGGGACAUGAGGAUCACCCAUGUAAAAA | – | – | 262 nM | 336 nM
AAAAAGUGAGGAUAUACAUGAGGAUCACCCAUGUAAUAAAAAAAAAGGGUGGAAGAAAGUAGAAGGCACCAAAA | – | – | 62.4 nM | 356 nM
AAAAAUGGAGGAUAUACAUGAGGAUCACCCAUGUGUGACUAUACUAUGCGCUCUUCAGGUAGAAGGCCAAAAAA | – | – | 28.4 nM | 39.4 nM
AAAACAUGAGGAUCACCCAUGUAAAGAACGGUUAAUAGAAGUGAGGAUAUACUAAAUUUUAGGUAGUAGAAGGCACUGGGUACA | 21.5 nM | 22.5 nM | – | –
AAAACAUGAGGAUCACCCAUGUAAAGAUCGGUCGAUCAAGGUGAGGAUAUACAAAACUUGAUGGAGUAGAAGGCACUGGGUUGA | 384 nM | 201 nM | – | –
AAAACAUGAGGAUCACCCAUGUAAAGUUCAAACAAUAUGAGUGAGGAUAUACUGAGUUAGUUAUGGUAGAAGGCACUGGGUACA | 35 nM | 28.7 nM | – | –
AAAACGAAAGUCGAACGAUGUAGCAGAAGGACAUGAGGAUCACCCAUGUCAGCUGUAACAGCCAUGUAGGAUAUGCUACAUUUU | – | – | 5.47 nM | 6.35 nM

Sequence | apparent Kd [1] | apparent Kd [2] | apparent Kd [3] | apparent Kd [4]
AAAACGUCAGGAUAUACAGAAGAGAUCACAAAAAAAAAAAAACAUGAGGAUCACCCAUGUAGAAGGGACAAAAA | – | – | 138 nM | 188 nM
AAAACUGAAGGAUAUGCCAGGGUGAGAGCUGGUGACGUUUAACAUGAGGAUCACCCAUGUAGAAGGUCAAAACA | – | – | 15.3 nM | 17 nM
AAAAGCCAAGGAUAUACAUGAGGAUCACCCAUGUAAGAAAUGGGCGCUACCGUUCCGUGUAGAAGGUGGGAAAA | – | – | 28.6 nM | 65 nM
AAAAGGGCAGGAUAUACAUGAGGAUCACCCAUGUGAAAAAAAAAAAAAAAAAAAAAGUGUAGAAGGGUCAAAAA | – | – | 74 nM | 76 nM
AAAAUACAUGAGGAUCACCCAUGUUAGGAUAUCCAAGGCCUGACCCUCAAGGUCAGGCGGAGAAGGGAUGUGGU | – | – | 50.4 nM | 51.3 nM
AAAAUCUAUUGAGGAUAUUCAUACACUACGUACGGAGAAGGCAAACAAUCAUGAGGACAUGAGGAUCACCCAUGUUGUGACCAU | 17.6 nM | 10.6 nM | – | –
AAAAUGUCAGGAUAUGCGAAGGCAUCUGACAGAUGAGGAUUGCAGAAGGGACAUGAGGAUCACCCAUGUAAAAA | – | – | 40.3 nM | 47.5 nM
AAAAUGUGAGGAUAUCACGGAACUCCGCGUGACGGAGCUCCUGAGAAGGCACAUGAGGAUCACCCAUGUCCUGU | – | – | 52.8 nM | 276 nM
AAACACGGACAUGAGGAUCACCCAUGUGGCGAAAGCCUUGGGAGAAGGUAUUAUGCAAAGCAUUAUAAGGAUAUUCAUACCGUG | 821 nM | 187 nM | – | –
AAACCGUGUGGAGGAUAUGCAGUUGAGGUGAGGUGGCAACUCUAUACGACAGCAGAAGGCCACAUGAGGAUCACCCAUGUAGGU | – | – | 251 nM | 73.6 nM
AAACUGUGAGGAUAUGGUGAGUAGUGCCUGAGCGCUGCUCACCAGAAGGCACAUGAGGAUCACCCAUGUAUAAA | – | – | 25.5 nM | 74.7 nM
AAAGACAUGGUGCAGGAUAUAUUAAUAGUCACAUGAGGAUCACCCAUGUUCAGAUAUCUGAACGAGUAGAAGGGCGAUGAAAAAA | 602 nM | 589 nM | – | –
AAAGAGCGAGGAUAUACGUAUCGGUGCGGCCCGCCGAUGUGACAUGAGGAUCACCCAUGUAGAAGGCGCAGAAA | – | – | 26.2 nM | 33 nM
AAAUAAACUACGAAGAUAUCCUCACAUGAGGAUCACCCAUGUCAGGAUAUUUGUCCUAAAAGGACAGAGAAGGGACAUCGUAGA | – | – | 5.15 nM | 11.4 nM
AAAUAAAGCAGUGUAUUAAUAUAACAUGAGGAUCACCCAUGUAGAAGGCUCGAGCAAUAUGCUCGAGAGGAUAUACAACACUGC | – | – | 7.3 nM | 7.18 nM
AAAUAAAGCAGUGUGGUAAGAUCACAUGAGGAUCACCCAUGUAAGGAUAUCUGUCCUAAAAGGACAGAGAAGGUACGUCACUGC | – | – | 18.9 nM | 79.6 nM
AAAUAACAUGUAGGAUAUCCAGCAUUGACCAUCGGAGAAGGACAUGAGGAUCACCCAUGUACCGAUACAAUGGAAUAAGGGAAU | – | – | 16 nM | 17.9 nM
AAAUAACCUAGCAAAAUUUCCUCACAUGAGGAUCACCCAUGUAGAAGGCUGUCCUAAAAUAGGACAGAGGAUAUACAUGCUAGG | – | – | 10.6 nM | 171 nM
AAAUACCUUGUGAUCAGCGUAACAUGAGGAUCACCCAUGUUGCAGGAUAUCGAACCCAGUCAGUACGAGAAGGGCAAUAGUGUU | – | – | 7.16 nM | 11.6 nM

Sequence | apparent Kd [1] | apparent Kd [2] | apparent Kd [3] | apparent Kd [4]
AAAUAGGUAGGAUAUACAUGGAUAUACAUUCAUGUGGACCUACAUGAGGAUCACCCAUGUAGAAGGACCUAGUA | – | – | 40.2 nM | 43.7 nM
AAAUAGUUAGGAUAUACAUGAGGAUCACCCAUGUGGACUGAUGGCGAUUGAUUCAGUGGUAGAAGGGACUCAAA | – | – | 37.4 nM | 56.4 nM
AAAUCAGCAGGAUAUACGAUUUUAUGCUAGAUAGAGGGACCACAUGAGGAUCACCCAUGUAGAAGGGCUAGAUA | – | – | 24.6 nM | 26.4 nM
AAAUUCCUCACAGGAUAUCCUACAUGAGGAUCACCCAUGUACUAACUGAGCAAAUUGCAACAAAAGGAGAAGGGUGAGGUGAAG | 36.3 nM | 4.25 nM | – | –
AAAUUCCUCACAGGAUAUCCUACAUGAGGAUCACCCAUGUACUAACUGAGCGAAUUGCAACAAAAGGAGAAGGGUGAGGUGAAG | 31.5 nM | 6.35 nM | – | –
AAAUUCUGAGGAUAUCGAUGUUUGUACAUGAGGAUCACCCAUGUCCUUUUUAUUUUUUCUCGAGAAGGCAGUGUAU | – | – | 38.1 nM | 35.3 nM
AAAUUUAACGAAGGAUAUGGUUACAUGAGGAUCACCCAUGUGUGCCUUGUGAUGCUGAUUAAGUUCCAGAAGGUCGUAUACAUA | – | – | 84.8 nM | 234 nM
AACAAGUUAGGAUAUGCUGCUCGUCACAAAAGUGAUGAGUAGCAGAAGGAACAUGAGGAUCACCCAUGUAAAGA | – | – | 29.3 nM | 23.7 nM
AACAAUCUAUCUGAGGAUAUCAUGAAAAAAACAUGAGGAUCACCCAUGUGCAGGAAAACUGCAUAUGAGAAGGCAGAUAGAUUGA | 702 nM | 27 nM | – | –
AACAGGUUCACAUGAGGAUCACCCAUGUUAGCCUAAUGUAGGAGAAGGACGGUAGCUGGGCUGACGUAGGAUAUCCUACUGUGA | 5.08 nM | 5.11 nM | – | –
AACAGUACAGGAUAUACAUGAGGAUCACCCAUGUGAGAAUUAAGUGGCGAACCACAAAGUAGAAGGGUACUGGA | – | – | 59.6 nM | 197 nM
AACAGUAUAGGAUAUACAUGAGGAUCACCCAUGUGAGAAUUACGUGGCGUACCACGAAGUAGAAGGAUACUGGA | – | – | 38.6 nM | 168 nM
AACAUGGUGCAGGAUAUCCAACAUAUCGCGAGAGGAGAAGGGUACACAUGAGGAUCACCCAUGUGUGGUCUGUU | – | – | 29.3 nM | 223 nM
AACCUAAAACAGAAGGCCAGCUACAUGAGGAUCACCCAUGUCGAAUCAUGGAGGAUAUGUUGUUAUUUACUCGCAGAUGAGUGC | 28.1 nM | 5.51 nM | – | –
AACGAUCUAGGAUAUACAUGAGGAUCACCCAUGUAAGAGCUCAAACCGAGCUCCCUCUGUAGAAGGAGGUCAAA | – | – | 54.5 nM | 45.9 nM
AACGCGGAAAUCGCAAUACAUGAGGAUCACCCAUGUAGAUCGCAGGAUAUGGUCUAGUCAGUGGUCCAGAAGGGUGAUCAGAAC | 125 nM | 74.5 nM | – | –
AACGGGUCAGGAUAUUGUUAGUUUAGUUGUUUGUAUUAGUUCGAGAAGGGACAUGAGGAUCACCCAUGUGGUAA | – | – | 66.1 nM | 62 nM
AACGGGUGGGUAGGAUAUGGCCAUGUCUCAUUGCUAGAAGGACCAGCUGCUACAUGAGGAUCACCCAUGUCGUAGUGCACCCAG | 105 nM | 15.6 nM | – | –

From the EternaBench riboswitch data
